Source: paper PMC9321963 (Birth Defects Research, 2022)
Where two headings read alike, the source gives them in different places.

What was measured:
[1] = Toxicokinetics, rat DRF EFD study; type: in vivo; conditions: for AUC(0-t) / Cmax / Tmax: female, Sprague-Dawley (Crl:CD SD), rat, plasma, po, 60 mg/kg/day, rat DRF EFD, 60 mg/kg/day oral; for Cmax: C max; for Tmax: T max
[2] = Toxicokinetics, rabbit main EFD study; conditions: female, in vivo
pregnant rats [3] = experiment: Rat DRF embryofetal developmental toxicity study; type: in vivo; conditions: rat DRF EFD
[4] = Rat main embryofetal developmental toxicity study; type: in vivo; conditions: female, Sprague-Dawley, rat, in vivo, oral, maternal NOAEL, rat main EFD
How it was run: (§1)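 GLP main study following ICH S5(R2): 24 time-mated naïve Crl:CD SD females per group (plug day = GD0) given 2, 6 or 20 mg/kg/day orally once daily GD6–GD17. Vehicle was 20% w/w Kolliphor HS 15 / 50% w/w PEG 400 in water, with the compound suspended in it. Necropsy followed CO2 euthanasia on GD21. Maternal body weight, weight gain, food intake, pregnancy status, corpora lutea, postimplantation loss and live fetuses were recorded. Fetal weight, external, visceral and skeletal examinations were done.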

pregnant rats [5] = experiment: Rat main embryofetal developmental toxicity study; type: in vivo; conditions: for food consumption, % of control / maternal weight gain, % of control: GD6 to GD9
How it was run: as §1

AhR = target: T1, AhR (Homo sapiens, UniProt P35869); experiment: In vitro off-target inhibition, AhR
T1 sequence (P35869 11-848): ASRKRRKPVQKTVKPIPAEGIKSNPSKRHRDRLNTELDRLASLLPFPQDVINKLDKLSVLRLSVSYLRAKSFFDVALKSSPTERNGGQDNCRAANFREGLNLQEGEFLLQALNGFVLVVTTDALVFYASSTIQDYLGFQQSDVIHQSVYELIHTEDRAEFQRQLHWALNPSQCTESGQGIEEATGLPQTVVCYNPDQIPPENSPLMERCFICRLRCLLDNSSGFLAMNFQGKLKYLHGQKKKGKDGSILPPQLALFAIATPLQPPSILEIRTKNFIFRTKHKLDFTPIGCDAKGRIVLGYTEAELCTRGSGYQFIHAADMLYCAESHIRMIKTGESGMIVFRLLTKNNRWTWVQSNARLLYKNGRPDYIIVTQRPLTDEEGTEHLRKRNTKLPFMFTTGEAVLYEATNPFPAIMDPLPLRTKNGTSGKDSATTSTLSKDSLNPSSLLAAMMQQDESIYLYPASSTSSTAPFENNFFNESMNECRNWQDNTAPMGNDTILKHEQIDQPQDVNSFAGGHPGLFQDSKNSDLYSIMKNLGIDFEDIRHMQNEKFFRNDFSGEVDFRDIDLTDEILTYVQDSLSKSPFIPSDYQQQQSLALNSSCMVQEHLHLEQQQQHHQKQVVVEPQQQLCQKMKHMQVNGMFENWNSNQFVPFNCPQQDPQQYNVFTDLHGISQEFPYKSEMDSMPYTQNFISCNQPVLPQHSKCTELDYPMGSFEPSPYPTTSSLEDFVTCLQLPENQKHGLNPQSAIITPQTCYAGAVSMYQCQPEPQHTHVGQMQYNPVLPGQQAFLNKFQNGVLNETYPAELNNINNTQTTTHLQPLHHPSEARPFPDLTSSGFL

PI3Kδ = PI3Kδ (Homo sapiens, UniProt O00329); experiment: ADP-Glo Kinase Assay, PI3Kδ; type: biochemical
Chain of PI3Kδ (O00329 whole entry): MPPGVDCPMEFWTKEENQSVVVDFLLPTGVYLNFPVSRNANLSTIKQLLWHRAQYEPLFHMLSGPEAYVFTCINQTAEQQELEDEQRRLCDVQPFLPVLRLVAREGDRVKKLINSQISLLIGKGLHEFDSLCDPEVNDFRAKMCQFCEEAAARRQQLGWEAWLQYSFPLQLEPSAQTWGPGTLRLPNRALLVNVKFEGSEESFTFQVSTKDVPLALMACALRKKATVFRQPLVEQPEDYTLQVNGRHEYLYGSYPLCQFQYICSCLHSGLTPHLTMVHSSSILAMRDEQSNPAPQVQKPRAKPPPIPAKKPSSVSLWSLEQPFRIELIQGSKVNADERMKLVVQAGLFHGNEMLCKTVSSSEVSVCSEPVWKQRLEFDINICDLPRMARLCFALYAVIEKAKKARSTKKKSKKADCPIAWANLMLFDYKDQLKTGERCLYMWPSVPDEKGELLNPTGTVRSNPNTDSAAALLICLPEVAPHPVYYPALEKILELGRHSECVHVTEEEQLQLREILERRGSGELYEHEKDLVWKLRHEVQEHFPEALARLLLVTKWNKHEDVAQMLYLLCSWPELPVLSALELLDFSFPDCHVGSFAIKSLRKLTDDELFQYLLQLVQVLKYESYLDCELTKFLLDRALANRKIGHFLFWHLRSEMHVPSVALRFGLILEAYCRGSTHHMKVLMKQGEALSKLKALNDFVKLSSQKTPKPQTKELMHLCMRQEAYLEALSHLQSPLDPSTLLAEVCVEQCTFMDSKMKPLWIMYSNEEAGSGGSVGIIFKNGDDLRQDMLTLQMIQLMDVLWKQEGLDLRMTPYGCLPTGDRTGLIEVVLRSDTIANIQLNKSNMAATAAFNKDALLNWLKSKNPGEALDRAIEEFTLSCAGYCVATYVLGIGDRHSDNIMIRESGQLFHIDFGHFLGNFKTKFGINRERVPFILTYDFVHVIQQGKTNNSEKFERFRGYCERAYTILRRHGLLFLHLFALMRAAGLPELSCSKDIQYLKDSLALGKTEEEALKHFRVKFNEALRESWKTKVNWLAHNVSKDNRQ
Chain of PI3Kδ (P27986 whole entry partner): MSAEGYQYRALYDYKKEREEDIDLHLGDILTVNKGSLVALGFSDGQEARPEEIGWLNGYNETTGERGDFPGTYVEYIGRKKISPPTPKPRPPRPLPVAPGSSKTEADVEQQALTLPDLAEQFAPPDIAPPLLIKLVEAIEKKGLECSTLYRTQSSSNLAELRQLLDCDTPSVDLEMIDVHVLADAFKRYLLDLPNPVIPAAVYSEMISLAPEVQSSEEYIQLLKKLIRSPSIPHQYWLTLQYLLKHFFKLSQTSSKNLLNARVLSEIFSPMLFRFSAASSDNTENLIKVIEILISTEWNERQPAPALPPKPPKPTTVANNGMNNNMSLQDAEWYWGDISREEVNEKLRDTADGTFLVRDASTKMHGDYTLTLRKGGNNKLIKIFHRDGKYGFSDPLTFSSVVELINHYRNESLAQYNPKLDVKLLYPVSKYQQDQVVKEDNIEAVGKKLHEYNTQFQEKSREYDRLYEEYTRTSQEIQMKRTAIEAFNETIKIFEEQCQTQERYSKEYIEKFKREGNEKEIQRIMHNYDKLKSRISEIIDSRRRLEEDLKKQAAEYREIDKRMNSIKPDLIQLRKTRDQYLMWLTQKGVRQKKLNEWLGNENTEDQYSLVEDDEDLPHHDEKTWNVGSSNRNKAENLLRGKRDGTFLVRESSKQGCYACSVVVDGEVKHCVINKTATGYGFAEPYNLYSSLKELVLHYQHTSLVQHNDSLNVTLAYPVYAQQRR

[6] = target: All other off‐targets including kinases tested; experiment: In vitro off-target and kinase panels, all other targets; type: biochemical; conditions: read-out: IC50s, all other off‐targets including kinases tested, human
[7] = human, male, ref McCarthy et al. ([2020]), cited from earlier work
[8] = rat main EFD, 2 mg/kg/day GD6-GD17
[9] = rat main EFD, 6 mg/kg/day GD6-GD17
[10] = rat main EFD, 20 mg/kg/day GD6-GD17

CS(=O)(=O)c1ccc(-c2cnc(N)c(-c3ccc(C(F)(F)F)nc3)c2)cc1 [MMV390048]
maximum concentrations achieved in vivo, free ([1]; across rat EFD in vivo studies): 8 µM | AUC(0-t) ([1]; GD6): 229000 ng·h/mL | AUC(0-t) ([1]; GD17): 361000 ng·h/mL | Cmax ([1]; GD6): 15600 ng/mL | Cmax ([1]; GD17): 21300 ng/mL | Tmax ([1]; GD6): 8 h | Tmax ([1]; GD17): 4 h | Maximum exposure (free) ([1]; rat DRF EFD KIT, GD17, 60 mg/kg, 4 hr post dose): 8 μM/L | AUC(0-t) ([2]; 1 mg/kg/day): 4090 ng·h/mL | Cmax ([2]; 1 mg/kg/day): 250 ng/mL | Tmax ([2]; 1 mg/kg/day): 4 h | AUC(0-t) ([2]; 3 mg/kg/day): 13600 ng·h/mL | Cmax ([2]; 3 mg/kg/day): 894 ng/mL | Tmax ([2]; 3 mg/kg/day): 2 h | AUC(0-t) ([2]; 10 mg/kg/day): 53300 ng·h/mL | Cmax ([2]; 10 mg/kg/day): 3410 ng/mL | Tmax ([2]; 10 mg/kg/day): 2 h | Female with viable fetuses (pregnant rats [3]; 3 mg/kg/day GD6-GD17): 8/8 | Postimplantation loss (%) (pregnant rats [3]; 3 mg/kg/day GD6-GD17): 5.1% | Female with viable fetuses (pregnant rats [3]; 10 mg/kg/day GD6-GD17): 8/8 | Fetal BW % from CTL (pregnant rats [3]; 10 mg/kg/day GD6-GD17): −2% | Postimplantation loss (%) (pregnant rats [3]; 10 mg/kg/day GD6-GD17): 1.7% | Female with viable fetuses (pregnant rats [3]; 30 mg/kg/day GD6-GD17): 7/7 | Fetal BW % from CTL (pregnant rats [3]; 30 mg/kg/day GD6-GD17): −5% | Heart VSD, fetuses with malformation/total fetuses examined (pregnant rats [3]; 30 mg/kg/day GD6-GD17): 1/43 | Heart VSD, litters with malformation/total litters examined (pregnant rats [3]; 30 mg/kg/day GD6-GD17): 1/7 | Postimplantation loss (%) (pregnant rats [3]; 30 mg/kg/day GD6-GD17): 5.9% | Treatment‐related skeletal malformations (pregnant rats [3]; 60 mg/kg/day): fused rib, short rib, split sternebra, and fused cervical arch | VSD, number of fetuses (pregnant rats [3]; 60 mg/kg/day): 3 fetuses | VSD, number of litters (pregnant rats [3]; 60 mg/kg/day): 3 litters | hernia of the diaphragm, number of fetuses (pregnant rats [3]; 60 mg/kg/day): 12 fetuses | hernia of the diaphragm, number of litters (pregnant rats [3]; 60 mg/kg/day): 3 litters | Blood vessels IAA, fetuses with malformation/total fetuses examined (pregnant rats [3]; 60 mg/kg/day GD6-GD17): 1/40 | Blood vessels IAA, litters with malformation/total litters examined (pregnant rats [3]; 60 mg/kg/day GD6-GD17): 1/8 | Female with viable fetuses (pregnant rats [3]; 60 mg/kg/day GD6-GD17): 8/8 | Fetal BW % from CTL (pregnant rats [3]; 60 mg/kg/day GD6-GD17): −16% | Heart VSD, fetuses with malformation/total fetuses examined (pregnant rats [3]; 60 mg/kg/day GD6-GD17): 7/40 | Heart VSD, litters with malformation/total litters examined (pregnant rats [3]; 60 mg/kg/day GD6-GD17): 3/8 | Hernias, fetuses with malformation/total fetuses examined (pregnant rats [3]; 60 mg/kg/day GD6-GD17): 12/40 | Hernias, litters with malformation/total litters examined (pregnant rats [3]; 60 mg/kg/day GD6-GD17): 3/8 | Postimplantation loss (%) (pregnant rats [3]; 60 mg/kg/day GD6-GD17): 21.9% | litter size (pregnant rats [3]; 60 mg/kg/day, 14 in the control group): 10.6 | NOAEL [4]: 2 mg/kg/day | Developmental safety margins (pregnant rats [5]; rat NOAEL of 6 mg/kg/day vs observed clinical PK data, human volunteers and patients): < 1 | Female with viable fetuses (pregnant rats [5]; [8]): 22/22 | Postimplantation loss (%) (pregnant rats [5]; [8]): 6.9% | Edema, fetuses with malformation/total fetuses examined (pregnant rats [5]; [9]): 1/336 | Edema, litters with malformation/total litters examined (pregnant rats [5]; [9]): 1/23 | Female with viable fetuses (pregnant rats [5]; [9]): 23/23 | Postimplantation loss (%) (pregnant rats [5]; [9]): 3.5% | food consumption, % of control (pregnant rats [5]; rat main EFD, 6 mg/kg/day): 8.9 % of control | maternal weight gain, % of control (pregnant rats [5]; rat main EFD, 6 mg/kg/day): 20.2 % of control | Female with viable fetuses (pregnant rats [5]; [10]): 22/22 | Hernias, fetuses with malformation/total fetuses examined (pregnant rats [5]; [10]): 1/154 | Hernias, litters with malformation/total litters examined (pregnant rats [5]; [10]): 1/22 | Postimplantation loss (%) (pregnant rats [5]; [10]): 2.9% | food consumption, % of control (pregnant rats [5]; rat main EFD, 20 mg/kg/day): 11.5 % of control | maternal weight gain, % of control (pregnant rats [5]; rat main EFD, 20 mg/kg/day): 41.1 % of control | IC50 (AhR): 7.9 µM | IC50 (PI3Kδ): 8.1 µM | IC50 [6]: ≥ 20 µM | AUC(0−inf) ([7]; dose 40 mg): 30,320 hr*ng/ml | C max ([7]; dose 40 mg): 272.7 ng/mL | T max ([7]; dose 40 mg): 1.5 h | AUC(0−inf) ([7]; dose 80 mg): 82,680 hr*ng/ml | C max ([7]; dose 80 mg): 561 ng/mL | AUC(0−inf) ([7]; dose 120 mg): 137,800 hr*ng/ml | C max ([7]; dose 120 mg): 1,094 ng/ml | T max ([7]; dose 120 mg): 1 h
